# The RNAGym collection of RNA variant scans (doi:10.1126/science.aae0568)
# Fewer inactive variants are shown than the library holds.
# B1: tRNA (parent)
# chain: GUUCCGUUGGCGUAAUGGUAACGCGUCUCCCUCCUAAGGAGAAGACUGCGGGUUCGAGUCCCGUACGGAACG
# Variants of: B1
# Assay: yeast fitness relative to wild type (ratio to wild type); higher = fitter; tRNA-Arg(CCU), competitive growth, 37 C, YPD
# Summary of the method: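 A pool of Saccharomyces cerevisiae strains, each with a tRNA-Arg(CCU) gene variant at the native genomic locus, was competed in YPD at 37°C for 24 hours across six parallel replicates. The variants had been chemically synthesised at a 3% per-site mutation rate over 69 sites, and gene amplicons before and after competition were read by 100-nucleotide paired-end sequencing. Darwinian fitness relative to wild type rested on changes in genotype frequencies. Genotypes required ≥ 100 starting reads, and estimates < 0.5 were set to 0.5.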
row,Variant,yeast fitness
1,U8A C24A U64A,≤ 0.5
2,U7G A14C A20G C22U C49G G56C A70G,≤ 0.5
3,U8A A20C A43U A69C,≤ 0.5
4,U7G A21C G44C,0.545
5,U7C U16C,0.831
6,U7G C30U G38A G50A U59C,≤ 0.5
7,U7G G9A C31G A36G,0.576
8,U8A A14C C24U U35A G63A,0.803
9,U7G A42C G44C A65C,1.08
10,U8A C11A A36G C61G A69G,≤ 0.5
11,U8A C11G C34G,0.624
12,U8A C31G A42C C55U G68A,≤ 0.5
13,U7G A40C G67C,≤ 0.5
14,U7G C30A C62A,≤ 0.5
15,U7C G68C A69U,0.612
16,U8A C27G G39A C46U G67A,≤ 0.5
17,U7G C11G C34U A37U C46A G51A,≤ 0.5
18,U7G U32A C46U C60A,≤ 0.5
19,U7G U26C,0.88
20,U8A C30U A57C,≤ 0.5
21,U7G U13C G52A A57C A65C,≤ 0.5

row,Variant,yeast fitness
1,U7G C27G A40U G68C,≤ 0.5
2,U8A A21C G56C,≤ 0.5
3,U8A C34A A65U,≤ 0.5
4,U7G G44C,0.666
5,U7G G9A,0.827
6,U8A A40C C46U G52A,≤ 0.5
7,U8A A21G,0.681
8,U8A C61A G67C,0.561
9,U7G U64A,0.971
10,U7G A15G C33G,≤ 0.5
11,U8A C27U A43U,≤ 0.5
12,U8A A15U C29U,≤ 0.5
13,U8A C27A A37U,≤ 0.5
14,U8A C24U A40C A42C A45U,≤ 0.5
15,U7G U54C C55G,≤ 0.5
16,U7G G25C C60A,0.623
17,U8A A40U G52C,0.573
18,U7G G18C C31A,≤ 0.5
19,U7G C55G G56C,0.608
20,U8A A40C C46U,≤ 0.5
21,U8A A14U A15G U32C A57U,0.599

row,Variant,yeast fitness
1,U8A A40C,0.774
2,U7G G23C C30G A36U C61U A65U,0.527
3,U7G C11G C30G C33G G48C C60A,≤ 0.5
4,U8A A15C G18C C49U,0.603
5,U8A C31G C46U C60A,≤ 0.5
6,U7C U32G C33G U59C,≤ 0.5
7,U8A A21C A42U G50A,≤ 0.5
8,U8A C27A G39C G51C,≤ 0.5
9,U7G G58C C66U,0.645
10,U8A C29U C31A G38A,≤ 0.5
11,U8A A36U G48C,0.668
12,U7G C11G C34U G41A C46U,≤ 0.5
13,U7G A37G C55G,≤ 0.5
14,U7G C22A U64C A70C,≤ 0.5
15,U8A A15U A37C G68A,≤ 0.5
16,U7G C34G A36C C62G G68C,≤ 0.5
17,U8A C24U A40U A42C A45U,0.563
18,U8A C22G A36U,≤ 0.5
19,U7C U16A G41C,0.613
20,U7G C29U,0.775
21,U8A A40G A42U A45U U59G,≤ 0.5

row,Variant,yeast fitness
1,U8A C31A C33G,0.542
2,U7C U19A C62A G67C,≤ 0.5
3,U7G G12A,0.816
4,U8A A43C G44C,≤ 0.5
5,U7C U35C A37C,0.732
6,U7G A14G U35G A43G U59A,0.669
7,U8A C11U C31G G38C A40C G56A,≤ 0.5
8,U7C U26C,0.866
9,U8A C30A A65G,0.543
10,U8A C11A C27U,0.546
11,U8A C30G C46A G63A,≤ 0.5
12,U7G C62G,0.603
13,U7G C11U U16A,0.518
14,U7G U8G A15C,0.543
15,U7C U28A A37G C46U U47C,≤ 0.5
16,U8A C22U G56A U59A,≤ 0.5
17,U7G C27A,0.744
18,U8A A70U,0.813
19,U7G A20U C46G,0.562
20,U7G A43G C46G G63A,≤ 0.5
